These results are taken from article PMC9907071 (Proceedings of the National Academy of Sciences of the …, 2022).

Values after ≈ are worked out from the molar mass of the structure shown. Values joined by “and” are separate entries in the source; they are usually repeats but may differ in a detail not shown here. Identical values can stand only once. Like-named read-outs stand apart in the source and are kept apart here.

One data set concerns the target T1, AbDHODH (Acinetobacter baumannii, UniProt B7GZW7).
T1 sequence (B7GZW7 1-334): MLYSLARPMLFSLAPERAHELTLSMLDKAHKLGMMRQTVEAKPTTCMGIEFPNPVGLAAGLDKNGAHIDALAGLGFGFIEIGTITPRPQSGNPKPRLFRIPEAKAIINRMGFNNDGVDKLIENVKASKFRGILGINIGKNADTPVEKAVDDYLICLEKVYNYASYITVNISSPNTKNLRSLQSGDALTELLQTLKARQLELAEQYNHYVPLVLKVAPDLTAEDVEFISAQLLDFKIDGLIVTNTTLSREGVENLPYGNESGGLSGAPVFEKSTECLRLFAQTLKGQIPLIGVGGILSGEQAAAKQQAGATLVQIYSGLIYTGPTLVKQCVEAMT
Kind of data set: AbDHODH steady-state rate assay. It counts as biochemical.

In the next data set the test system is A. baumannii AB307-0294. Kind of data set: Antimicrobial susceptibility testing in MM. In kind it is cell-based, Acinetobacter baumannii. Particulars: for EC50: Acinetobacter baumannii, AB3070294, 24 h, read-out: AB307 EC50; for uracil rescue of growth: AB307, 0.2 mM uracil; for cidal or static activity by CFU vs initial inoculum: AB307 and HUMC1, DSM186 at >1 µg/mL, DSM161 at highest concentrations assessed.

For data set [1], the system named is A. baumannii HUMC1 (CR-XDR). Kind of data set: Antimicrobial susceptibility testing in MM. It counts as cell-based, Acinetobacter baumannii. Particulars: for EC50 / MIC: Acinetobacter baumannii, 24 h; for EC50: read-out: HUMC EC50.
Data set [2] concerns the target T2, HsDHODH (Homo sapiens, UniProt Q02127). Particulars: read-out: HsDHODH IC50; previously reported; ref [25], [27]; cited from earlier work.
The test system of the next data set is A. baumannii LAC-4 (MDR). Kind of data set: Antimicrobial susceptibility testing in MM. In kind it is cell-based. Particulars: Acinetobacter baumannii, 24 h; for EC50: read-out: LAC-4 EC50; for MIC: read-out: LAC-4 MIC. In outline: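 Overnight (18 h) cultures in minimal medium (MM) plus casamino acids were diluted 1:1,000 and titred on LB plates. Test compound (in DMSO) was added at various concentrations, giving about 5 × 10^5 CFU/mL final. Medium-only and DMSO wells served as controls. Plates were shaken at 37 °C for 24 h, reading Å600 every 15 min. […] There were 2–4 technical replicates per concentration, and results are mean ± SEM of multiple independent studies.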

Data set [3] deals with A. baumannii AB307. Kind of data set: Time-kill assay. Particulars: DSM186 1 µg/mL, DSM161 17.5 µg/mL, meropenem 1 µg/mL. In kind it is cell-based, Acinetobacter baumannii. Summed up: (§1)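 Time-kill assays were run in pyrimidine-deficient MM at a fixed compound concentration: 1 µg/mL (2.9 µM) or 17.5 µg/mL (50 µM). Untreated and meropenem 1 µg/mL (2.6 µM) comparators were included. CFU was enumerated over time against the starting inoculum. Data are mean ± SEM of 2–4 independent studies, each with 2–5 technical replicates.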

The subject of a further data set is A. baumannii AB307ΔpyrD. Kind of data set: Time-kill assay. Particulars: pyrimidine-deficient medium. In kind it is cell-based, Acinetobacter baumannii.
For data set [4], the system named is A. baumannii AB307-0294 isolates. Kind of data set: Susceptibility of AB307-0294 isolates recovered from DSM161-treated mice. In kind it is cell-based, Acinetobacter baumannii. Particulars: eight independent colonies of AB307 from three animals. In outline: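 Neutropenic BALB/c mice were infected in the thigh with AB307 and given test compound orally at 100 mg/kg at 0 and 12 h. Eight independent colonies were recovered from three sites in three animals and retested. MIC was determined by CFU at 24 h in MM, defined as growth within ± ½ log of the starting inoculum.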

For data set [5], the target named is T2, HsDHODH. In words: biochemical.
The test system of another data set is A. baumannii HUMC1. In words: Time-kill assay. In kind it is cell-based, Acinetobacter baumannii. Particulars: DSM186 1 µg/mL, meropenem 1 µg/mL. Summed up:
as §1

The subject of data set [6] is A. baumannii AB307. In words: Efflux and permeability assay. It counts as cell-based, Acinetobacter baumannii. Particulars: DSM186 0.015 µg/mL.
For the next data set, the system named is A. baumannii strains. In words: DSM186 on a panel of A. baumannii strains. In kind it is cell-based, Acinetobacter baumannii. Particulars: for MIC: Acinetobacter baumannii.
The nature of data set [7]: Microsomal stability. In kind it is in vitro ADME. Particulars: human liver microsomes.
A short description of data set [8]: Microsomal stability. It counts as in vitro ADME. Particulars: mouse microsomes.
Setting [9] is: read-out: MIC as measured by CFU.

T2 sequence (Q02127 whole entry): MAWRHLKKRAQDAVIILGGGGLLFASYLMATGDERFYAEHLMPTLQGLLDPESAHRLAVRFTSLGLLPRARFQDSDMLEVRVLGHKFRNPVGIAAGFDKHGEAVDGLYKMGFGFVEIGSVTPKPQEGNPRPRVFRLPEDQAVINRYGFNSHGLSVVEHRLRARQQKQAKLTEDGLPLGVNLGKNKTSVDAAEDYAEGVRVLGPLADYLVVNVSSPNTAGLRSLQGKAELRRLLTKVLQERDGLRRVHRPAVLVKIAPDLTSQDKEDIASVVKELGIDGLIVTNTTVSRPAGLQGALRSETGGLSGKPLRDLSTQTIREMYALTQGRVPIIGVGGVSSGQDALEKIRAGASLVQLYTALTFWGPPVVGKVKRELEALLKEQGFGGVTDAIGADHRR

With `Cc1cc(Nc2ccc(C(F)(F)F)c(F)c2)n2ncnc2n1` [DSM125], the IC50 against AbDHODH was 910 ± 70 nM; on HsDHODH [2], over 100000 nM. Also, the concentration for a half-maximal effect (EC50) in the data set with A. baumannii AB307-0294 came to 9600 nM; in data set [1] it was 34000 nM. The MIC in data set [1] (read-out: HUMC MIC) is 51 µM and 16 µg/mL.

For the molecule `Cc1cc(Nc2ccc(S(F)(F)(F)(F)F)cc2)n2ncnc2n1` [DSM161], the IC50 was 300 ± 110 nM at AbDHODH and over 100000 nM at HsDHODH [2]. Further, in the data set on A. baumannii AB307-0294, the “uracil rescue of growth” value is given as “uracil rescue was also demonstrated”. For the same molecule, the “cidal or static activity by CFU vs initial inoculum” value in the data set with A. baumannii AB307-0294 is “bacteriostatic”. For the same molecule, the results for the EC50 (in the data set with A. baumannii AB307-0294; in data set [1]; with A. baumannii LAC-4 (MDR)) were 1400 ± 300 nM, 8400 ± 850 nM and 4400 ± 470 nM, respectively. Besides, the “fold MIC by CFU higher than MIC by absorbance assay” value in the data set with A. baumannii AB307-0294 (both strains (AB307, HUMC1)) is given as 10 fold. The MIC in data set [1] (read-out: HUMC MIC) is 25 µM and 8.8 µg/mL; in data set [1] (setting [9]), 50 µM and 17.5 µg/mL; with A. baumannii LAC-4 (MDR) it was 25 µM and 8.8 µg/mL. In addition, the “fold difference in potency, drug-resistant strains vs drug-sensitive AB307” value in [1] (HUMC1 and LAC-4 vs AB307) is reported as 3–6 fold. Moreover, in the data set with A. baumannii AB307 [3], the “time-kill: CFU over time vs starting inoculum” value is recorded as “decreased below the starting inoculum”. The “time-kill: killing of DHODH deletion mutant” value in the data set with A. baumannii AB307ΔpyrD is listed as “neither DSM186 nor DSM161 caused increased killing”. Moreover, the “change in MIC (by CFU) of colonies recovered from treated animals” value in data set [4] was “no change in MIC”.

Consider `Cc1cc(Nc2ccc(S(F)(F)(F)(F)F)cc2)n2ccnc2n1` [DSM186], for which the IC50 on AbDHODH is 28 ± 3.8 nM; against HsDHODH [5], over 100000 nM. Moreover, the “uracil rescue of growth” value in the data set with A. baumannii AB307-0294 is recorded as “rescued by the addition of uracil”; in [1] (HUMC1, 0.2 mM uracil), “rescued by the addition of uracil”. Also, the “cidal or static activity by CFU vs initial inoculum” value with A. baumannii AB307-0294 is on record as “cidal activity”. Besides, the figures for the EC50 (in the data set on A. baumannii AB307-0294; in data set [1]; in the data set with A. baumannii LAC-4 (MDR)) were 53 ± 8.2 nM, 170 ± 3.3 nM and 170 ± 33 nM, respectively. For the same molecule, the MIC in data set [1] (read-out: HUMC MIC) is 0.78 µM and 0.27 µg/mL; in data set [1] (setting [9]), 1.6 µM and 0.55 µg/mL; in the data set on A. baumannii LAC-4 (MDR), 1.3 µM and 0.45 µg/mL; with A. baumannii strains (read-out: MIC assessed by Å600), 0.11 to 1.09 µg/mL (≈ 0.314 to 3.11 µM); in the data set on A. baumannii strains (read-out: minimal inhibitory concentration), at most 1 µg/mL. Besides, the “time-kill: CFU over time vs starting inoculum” value in the data set with A. baumannii AB307 [3] and in the data set on A. baumannii HUMC1 was “decreased below the starting inoculum” in each case. The “time-kill: killing of DHODH deletion mutant” value in the data set on A. baumannii AB307ΔpyrD is recorded as “neither DSM186 nor DSM161 caused increased killing”. For the same molecule, the “effect of combination of PAβN and PMBN on activity” value with A. baumannii AB307 [6] is listed as “less active than PMBN alone”. Moreover, in the data set with A. baumannii AB307 [6] (PAβN 70 µg/mL), the “effect of efflux inhibitor PAβN on activity” value is recorded as “somewhat increased the activity”. Moreover, the “effect of permeability-increasing agent PMBN on activity” value in the data set on A. baumannii AB307 [6] (PMBN 64 µg/mL) is recorded as “somewhat increased the activity”. Besides, the “concentration inhibiting growth by CFU” value in the data set with A. baumannii strains (17/23 strains, relative to starting inoculum (± ½ log) at 24 h) is 1 µg/mL and 2.9 µM; with A. baumannii strains (remaining six strains), 2 µg/mL and 5.8 µM. In addition, in the data set with A. baumannii strains (30 strains including 12 CR-XDR isolates), the “activity across strains tested” value was “active against all the 30 strains tested”. The metabolic stability result is reported as “metabolically stable” in “Microsomal stability [7]” and “less stable” in “Microsomal stability [8]”.

`Cc1cc(Nc2ccc3c(c2)CCCC3)n2ccnc2n1` [DSM187] had an IC50 at AbDHODH of 170 nM.

As for `Cc1cc(Nc2ccc(C(F)(F)F)cc2)c2ccccc2n1` [DSM250], the figures for the IC50 at AbDHODH and on HsDHODH [5] were 85 ± 15 nM and over 100000 nM, respectively. Besides, the “concentrations showing some off-target activity” value in the data set with A. baumannii AB307-0294 (AB307, uracil rescue study) was “above 10 µM”. Further, the “uracil rescue of growth” value in the data set with A. baumannii AB307-0294 is listed as “uracil rescue was also demonstrated”. The EC50 was determined as 380 ± 140 nM in the data set with A. baumannii AB307-0294 and 1600 nM with A. baumannii LAC-4 (MDR). Moreover, the MIC with A. baumannii LAC-4 (MDR) was 12.5 µM and 3.8 µg/mL.

At AbDHODH, `Cc1cc(Nc2ccc(S(F)(F)(F)(F)F)cc2)n2nc(C(C)(F)F)nc2n1` [DSM265] gave an IC50 of 590 ± 160 nM. Further, in the data set with A. baumannii AB307-0294, the “uracil rescue of growth” value was “uracil rescue was also demonstrated” and the EC50 amounted to 2700 ± 210 nM.

Take `C[C@@H](O)[C@H]1C(=O)N2C(C(=O)O)=C(S[C@@H]3CN[C@H](C(=O)N(C)C)C3)[C@H](C)[C@H]12` [meropenem, reference compound]: the “time-kill: CFU over time vs starting inoculum” value with A. baumannii AB307 [3] was “decreased below the starting inoculum”.
